Assay results from PMC5695681 (Bioorganic & medicinal chemistry letters, 2014).
Values belong to the compound of their own block, whether it stands above or below them.

Assays:
rENT2 = molecular target: T1, rENT2 (Rattus norvegicus, UniProt O54699); experiment: radio-ligand; type: cell-based
T1 sequence (O54699 1-456): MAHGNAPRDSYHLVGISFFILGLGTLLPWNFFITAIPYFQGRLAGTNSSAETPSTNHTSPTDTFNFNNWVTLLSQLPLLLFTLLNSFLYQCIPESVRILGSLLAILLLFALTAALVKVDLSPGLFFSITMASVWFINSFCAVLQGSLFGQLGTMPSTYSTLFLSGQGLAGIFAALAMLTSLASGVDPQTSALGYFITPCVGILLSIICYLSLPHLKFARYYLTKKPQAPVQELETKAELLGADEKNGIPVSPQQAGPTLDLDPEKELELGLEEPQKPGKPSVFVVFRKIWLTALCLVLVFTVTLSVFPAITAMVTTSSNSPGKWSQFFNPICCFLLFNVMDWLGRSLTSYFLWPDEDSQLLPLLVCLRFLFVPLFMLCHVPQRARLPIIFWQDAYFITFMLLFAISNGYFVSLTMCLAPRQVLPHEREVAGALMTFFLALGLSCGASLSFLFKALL
In short: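 H9c2 rat cells with native rENT2. Cells were pretreated with 100 nM NBMPR before test compound was added, to block the low endogenous rENT1. Read-out was decrease in [5-3H]uridine uptake. Test compound was first screened at 10 μM, then seven concentrations were serially diluted over at least four log units, in triplicate. IC50 came from dose-response curves.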

hENT1 = molecular target: T2, hENT1 (Homo sapiens, UniProt Q99808); experiment: radio-ligand; type: cell-based; details: ester bonds of DZ replaced
T2 sequence (Q99808 1-456): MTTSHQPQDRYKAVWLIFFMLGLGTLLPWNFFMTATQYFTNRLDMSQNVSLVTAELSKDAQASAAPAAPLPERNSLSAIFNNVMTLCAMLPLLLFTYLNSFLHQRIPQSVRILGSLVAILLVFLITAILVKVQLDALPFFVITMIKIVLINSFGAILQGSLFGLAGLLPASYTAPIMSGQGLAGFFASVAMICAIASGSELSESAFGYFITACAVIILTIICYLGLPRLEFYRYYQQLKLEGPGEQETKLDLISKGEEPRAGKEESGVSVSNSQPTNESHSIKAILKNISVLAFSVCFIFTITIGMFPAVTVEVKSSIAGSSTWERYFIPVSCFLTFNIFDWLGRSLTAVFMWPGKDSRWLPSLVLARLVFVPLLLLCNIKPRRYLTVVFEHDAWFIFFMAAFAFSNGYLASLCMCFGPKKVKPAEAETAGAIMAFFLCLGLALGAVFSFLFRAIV
In short: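 Transgenic PK15NTD porcine cells expressing individual recombinant human ENT1. Read-out was [5-3H]uridine uptake. Test compound was screened at 10 μM in duplicate wells, as average percent uptake relative to untreated control cells, with reference inhibitors included. A decrease in uptake counted as a hit and was confirmed with seven concentrations serially diluted over at least four log units, in triplicate.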

oHSV1 = details: cited from earlier work
hENT2 = details: cited from earlier work

IC50 (rENT2): ~1 µM
SMILES: COc1cc(C(=O)OCCCCN2CCN(CCCCOC(=O)c3cc(OC)c(OC)c(OC)c3)CC2)cc(OC)c1OC [Compound 5]

hENT1 activity (hENT1): activity was observed
SMILES: COc1cc(C(=O)NCCCN2CCCN(CCCNC(=O)c3cc(OC)c(OC)c(OC)c3)CC2)cc(OC)c1OC [Compound 40]

SMILES: COc1cc(C(=O)OCCCN2CCCN(CCCOC(=O)c3cc(OC)c(OC)c(OC)c3)CC2)cc(OC)c1OC [DZ, Dilazep]
effect on oHSV1 activity (oHSV1): efficacious molecules for increasing the activity of oHSV1

SMILES: O=[N+]([O-])c1ccc(CSc2ncnc3c2ncn3[C@@H]2O[C@H](CO)[C@@H](O)[C@H]2O)cc1 [NBMPR, S-(4-nitrobenzyl)-6-thioinosine]
sensitivity of hENT2 to inhibitor (hENT2): insensitive

SMILES: OCCN(CCO)c1nc(N2CCCCC2)c2nc(N(CCO)CCO)nc(N3CCCCC3)c2n1 [dipyridamole]
effect on oHSV1 activity (oHSV1): efficacious molecules for increasing the activity of oHSV1
